Assay results reported in ChEMBL document CHEMBL2311404, “Synthesis, antibacterial activity and docking of 14-membered 9-O-(3-arylalkyl) oxime 11,12-cyclic carbonate ketolides” (2013).
In brackets after ≈: the same amount, converted by molar mass.

Key:
Format in all cases: functional
Staphylococcus aureus [1] = test: Antibacterial activity against erythromycin-susceptible Staphylococcus aureus ATCC 29213 by broth microdilution method
In short: (§1)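 MIC by broth microdilution following CLSI recommendations. Clinical isolates were identified by 16S rDNA sequencing and labeled by genotype and phenotype. S. aureus ATCC 29213 and S. pneumoniae ATCC 49619 served as control strains, with azithromycin and clarithromycin as reference agents.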

[2] = test system: Staphylococcus haemolyticus; test: Antibacterial activity against methicillin-resistant, constitutive MLS-resistant, coagulase-deficient Staphylococcus haemolyticus PU 19 expressing ermA gene by broth microdilution method
In short: (§2)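 Clinical isolates confirmed by 16S rDNA sequencing. MIC determined by broth microdilution following CLSI recommendations. Quality-control strains were S. aureus ATCC 29213 and S. pneumoniae ATCC 49619. Azithromycin and clarithromycin were run in parallel as reference agents.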

Streptococcus pneumoniae [3] = test: Antibacterial activity against penicillin-resistant, constitutive MLS-resistant Streptococcus pneumoniae PU 11 expressing erm and mef genes by broth microdilution method; in short: as §2
Streptococcus pneumoniae [4] = test: Antibacterial activity against erythromycin-sensitive Streptococcus pneumoniae ATCC 49619 by broth microdilution method; in short: as §1
[5] = test system: Staphylococcus epidermidis; test: Antibacterial activity against methicillin-resistant, constitutive MLS-resistant Staphylococcus epidermidis E 2 by broth microdilution method; in short: as §2
Streptococcus pyogenes [6] = test: Antibacterial activity against erythromycin-susceptible Streptococcus pyogenes A3 by broth microdilution method; in short: as §1
[7] = test system: Streptococcus dysgalactiae; test: Antibacterial activity against erythromycin-resistant Streptococcus dysgalactiae A1 expressing efflux pump by broth microdilution method; in short: as §2
Streptococcus pyogenes [8] = test: Antibacterial activity against constitutive MLS-resistant Streptococcus pyogenes A2 by broth microdilution method; in short: as §2
Staphylococcus aureus [9] = test: Antibacterial activity against methicillin-resistant, inducible MLS-resistant Staphylococcus aureus PU 32 expressing ermA gene by broth microdilution method; in short: as §2
[10] = test system: Staphylococcus epidermidis; test: Antibacterial activity against methicillin-susceptible, inducible MLS-resistant Staphylococcus epidermidis E 1 by broth microdilution method; in short: as §2
Streptococcus pneumoniae [11] = test: Antibacterial activity against penicillin-susceptible Streptococcus pneumoniae PU 09 expressing mef gene by broth microdilution method; in short: as §1
Streptococcus pneumoniae [12] = test: Antibacterial activity against penicillin-susceptible, constitutive MLS-resistant Streptococcus pneumoniae PU 27 expressing erm gene by broth microdilution method; in short: as §2
Staphylococcus hominis = test: Antibacterial activity against methicillin-resistant, inducible MLS-resistant, coagulase-deficient Staphylococcus hominis E 3 by broth microdilution method; in short: as §2
Staphylococcus aureus [13] = test: Antibacterial activity against methicillin-sensitive, inducible MLS-resistant Staphylococcus aureus PU 64 expressing ermA gene by broth microdilution method; in short: as §2
Staphylococcus aureus [14] = test: Antibacterial activity against methicillin-resistant, constitutive MLS-resistant Staphylococcus aureus PU 20 expressing ermC gene by broth microdilution method; in short: as §2

Compound	MIC (Staphylococcus aureus [1]) [µg/mL]	MIC [2] [µg/mL]	MIC (Streptococcus pneumoniae [3]) [µg/mL]	MIC (Streptococcus pneumoniae [4]) [µg/mL]	MIC [5] [µg/mL]	MIC (Streptococcus pyogenes [6]) [µg/mL]	MIC [7] [µg/mL]	MIC (Streptococcus pyogenes [8]) [µg/mL]	MIC (Staphylococcus aureus [9]) [µg/mL]	MIC [10] [µg/mL]	MIC (Streptococcus pneumoniae [11]) [µg/mL]	MIC (Streptococcus pneumoniae [12]) [µg/mL]	MIC (Staphylococcus hominis) [µg/mL]	MIC (Staphylococcus aureus [13]) [µg/mL]	MIC (Staphylococcus aureus [14]) [µg/mL]
CC[C@H]1OC(=O)[C@H](C)C(=O)[C@H](C)[C@@H](O[C@@H]2O[C@H](C)C[C@H](N(C)C)[C@H]2O)[C@](C)(OC)C[C@@H](C)/C(=N\OCC#Cc2cccc3cnccc23)[C@H](C)[C@H]2OC(=O)O[C@@]21C	0.064 (≈ 0.0806 µM)	64 (≈ 80.6 µM)	32 (≈ 40.3 µM)	0.016 (≈ 0.0202 µM)	64 (≈ 80.6 µM)	≤ 0.008	0.125 (≈ 0.157 µM)	32 (≈ 40.3 µM)	0.125 (≈ 0.157 µM)	0.064 (≈ 0.0806 µM)	0.125 (≈ 0.157 µM)	0.125 (≈ 0.157 µM)	0.125 (≈ 0.157 µM)	–	–
CC[C@H]1OC(=O)[C@H](C)C(=O)[C@H](C)[C@@H](O[C@@H]2O[C@H](C)C[C@H](N(C)C)[C@H]2O)[C@](C)(OC)C[C@@H](C)/C(=N\OCC#Cc2cncnc2)[C@H](C)[C@H]2OC(=O)O[C@@]21C	0.125 (≈ 0.168 µM)	256 (≈ 344 µM)	128 (≈ 172 µM)	0.032 (≈ 0.043 µM)	> 256	0.016 (≈ 0.0215 µM)	0.125 (≈ 0.168 µM)	128 (≈ 172 µM)	0.125 (≈ 0.168 µM)	0.064 (≈ 0.0859 µM)	0.25 (≈ 0.336 µM)	0.25 (≈ 0.336 µM)	0.064 (≈ 0.0859 µM)	0.064 (≈ 0.0859 µM)	256 (≈ 344 µM)
CC[C@H]1OC(=O)[C@H](C)C(=O)[C@H](C)[C@@H](O[C@@H]2O[C@H](C)C[C@H](N(C)C)[C@H]2O)[C@](C)(OC)C[C@@H](C)/C(=N\OCCCc2cnc3ccccc3c2)[C@H](C)[C@H]2OC(=O)O[C@@]21C	0.5 (≈ 0.627 µM)	> 256	64 (≈ 80.2 µM)	0.064 (≈ 0.0802 µM)	> 256	0.016 (≈ 0.0201 µM)	0.5 (≈ 0.627 µM)	32 (≈ 40.1 µM)	1 (≈ 1.25 µM)	0.5 (≈ 0.627 µM)	0.5 (≈ 0.627 µM)	1 (≈ 1.25 µM)	2 (≈ 2.51 µM)	1 (≈ 1.25 µM)	> 256
CC[C@H]1OC(=O)[C@H](C)C(=O)[C@H](C)[C@@H](O[C@@H]2O[C@H](C)C[C@H](N(C)C)[C@H]2O)[C@](C)(OC)C[C@@H](C)/C(=N\OCC#Cc2ccc(-c3ccccn3)s2)[C@H](C)[C@H]2OC(=O)O[C@@]21C	1 (≈ 1.21 µM)	–	32 (≈ 38.7 µM)	≤ 0.008	128 (≈ 155 µM)	0.125 (≈ 0.151 µM)	2 (≈ 2.42 µM)	32 (≈ 38.7 µM)	1 (≈ 1.21 µM)	4 (≈ 4.84 µM)	2 (≈ 2.42 µM)	0.25 (≈ 0.303 µM)	8 (≈ 9.68 µM)	–	–
CC[C@H]1OC(=O)[C@H](C)C(=O)[C@H](C)[C@@H](O[C@@H]2O[C@H](C)C[C@H](N(C)C)[C@H]2O)[C@](C)(OC)C[C@@H](C)/C(=N\OCC#Cc2cnc3ccccc3c2)[C@H](C)[C@H]2OC(=O)O[C@@]21C	0.25 (≈ 0.315 µM)	128 (≈ 161 µM)	64 (≈ 80.6 µM)	≤ 0.008	> 256	≤ 0.008	0.5 (≈ 0.63 µM)	64 (≈ 80.6 µM)	0.5 (≈ 0.63 µM)	0.25 (≈ 0.315 µM)	0.5 (≈ 0.63 µM)	0.5 (≈ 0.63 µM)	0.25 (≈ 0.315 µM)	0.25 (≈ 0.315 µM)	128 (≈ 161 µM)
CC[C@H]1OC(=O)[C@H](C)C(=O)[C@H](C)[C@@H](O[C@@H]2O[C@H](C)C[C@H](N(C)C)[C@H]2O)[C@](C)(OC)C[C@@H](C)/C(=N\OCC#Cc2cccnc2)[C@H](C)[C@H]2OC(=O)O[C@@]21C	0.064 (≈ 0.086 µM)	> 256	128 (≈ 172 µM)	≤ 0.008	256 (≈ 344 µM)	≤ 0.008	0.125 (≈ 0.168 µM)	64 (≈ 86 µM)	0.125 (≈ 0.168 µM)	0.125 (≈ 0.168 µM)	0.25 (≈ 0.336 µM)	0.25 (≈ 0.336 µM)	0.125 (≈ 0.168 µM)	–	–
CC[C@H]1OC(=O)[C@H](C)C(=O)[C@H](C)[C@@H](O[C@@H]2O[C@H](C)C[C@H](N(C)C)[C@H]2O)[C@](C)(OC)C[C@@H](C)/C(=N\OCC#Cc2ccc3[nH]ccc3c2)[C@H](C)[C@H]2OC(=O)O[C@@]21C	1 (≈ 1.28 µM)	–	128 (≈ 164 µM)	0.5 (≈ 0.639 µM)	> 256	0.5 (≈ 0.639 µM)	2 (≈ 2.56 µM)	128 (≈ 164 µM)	2 (≈ 2.56 µM)	2 (≈ 2.56 µM)	2 (≈ 2.56 µM)	4 (≈ 5.12 µM)	8 (≈ 10.2 µM)	–	–
CC[C@H]1OC(=O)[C@H](C)C(=O)[C@H](C)[C@@H](O[C@@H]2O[C@H](C)C[C@H](N(C)C)[C@H]2O)[C@](C)(OC)C[C@@H](C)/C(=N\OCC#Cc2ccccn2)[C@H](C)[C@H]2OC(=O)O[C@@]21C	0.064 (≈ 0.086 µM)	> 256	128 (≈ 172 µM)	≤ 0.008	> 256	≤ 0.008	0.064 (≈ 0.086 µM)	128 (≈ 172 µM)	0.125 (≈ 0.168 µM)	0.125 (≈ 0.168 µM)	0.25 (≈ 0.336 µM)	0.5 (≈ 0.672 µM)	0.125 (≈ 0.168 µM)	–	–
CC[C@H]1OC(=O)[C@H](C)C(=O)[C@H](C)[C@@H](O[C@@H]2O[C@H](C)C[C@H](N(C)C)[C@H]2O)[C@](C)(OC)C[C@@H](C)/C(=N\OCC#Cc2cccs2)[C@H](C)[C@H]2OC(=O)O[C@@]21C	1 (≈ 1.34 µM)	64 (≈ 85.5 µM)	64 (≈ 85.5 µM)	0.25 (≈ 0.334 µM)	64 (≈ 85.5 µM)	0.25 (≈ 0.334 µM)	1 (≈ 1.34 µM)	32 (≈ 42.7 µM)	1 (≈ 1.34 µM)	1 (≈ 1.34 µM)	1 (≈ 1.34 µM)	4 (≈ 5.34 µM)	1 (≈ 1.34 µM)	–	–
CC[C@H]1OC(=O)[C@H](C)C(=O)[C@H](C)[C@@H](O[C@@H]2O[C@H](C)C[C@H](N(C)C)[C@H]2O)[C@](C)(OC)C[C@@H](C)/C(=N\OCC#Cc2ccc(C(=O)c3ccccc3)s2)[C@H](C)[C@H]2OC(=O)O[C@@]21C	2 (≈ 2.34 µM)	128 (≈ 150 µM)	64 (≈ 75 µM)	0.125 (≈ 0.147 µM)	128 (≈ 150 µM)	0.064 (≈ 0.075 µM)	2 (≈ 2.34 µM)	32 (≈ 37.5 µM)	2 (≈ 2.34 µM)	2 (≈ 2.34 µM)	2 (≈ 2.34 µM)	1 (≈ 1.17 µM)	2 (≈ 2.34 µM)	–	–
CC[C@H]1OC(=O)[C@H](C)C(=O)[C@H](C)[C@@H](O[C@@H]2O[C@H](C)C[C@H](N(C)C)[C@H]2O)[C@](C)(OC)C[C@@H](C)/C(=N\OCC#Cc2ccnc3ccccc23)[C@H](C)[C@H]2OC(=O)O[C@@]21C	0.5 (≈ 0.63 µM)	64 (≈ 80.6 µM)	32 (≈ 40.3 µM)	0.016 (≈ 0.0202 µM)	64 (≈ 80.6 µM)	0.016 (≈ 0.0202 µM)	0.25 (≈ 0.315 µM)	32 (≈ 40.3 µM)	0.5 (≈ 0.63 µM)	0.25 (≈ 0.315 µM)	0.5 (≈ 0.63 µM)	1 (≈ 1.26 µM)	0.25 (≈ 0.315 µM)	–	–
